Results from ChEMBL document CHEMBL3286111, “Tryptophan hydroxylase 1 (Tph-1)-targeted bone anabolic agents for osteoporosis” (J Med Chem, 2014).
Calls of active or inactive are those of the source. No cut-off for these calls is given here.

Columns and labels:
[1] = Cytotoxicity against rat RBL2H3 cells by MTT assay; format: cell-based; set-up: concentration or dose not given beside the values; settings: rbl-2h3
How it was run: (§1)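 RBL2H3 cells (α-MEM) or PC12 cells (D-MEM), both with 10% FBS, treated at a single dose in 0.1% DMSO; 0.1% DMSO control; 37 °C, 5% CO2. MTT (5 mg/mL) added 4 h before the end, then SDS/DMF lysis buffer (pH 7.2) for 6 h; absorbance read at 570 nm. Cytotoxicity % calculated from background-corrected OD versus control.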

[2] = Cytotoxicity against rat PC12 cells by MTT assay; format: cell-based; settings: pc-12; how it was run: as §1
Rattus norvegicus [3] = test: Antiosteoporotic activity in ovariectomized po dosed rat assessed as decrease in serum serotonin level administered for 30 days by HPLC analysis; format: functional, organism-based
How it was run: (§2)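 Female rats, 12 weeks old (220 g), bilateral ovariectomy under ip pentobarbital; from 3 days after surgery, 9a given orally once daily at 1, 10 or 20 mg/kg in 5% ethanol/95% water for 30 days, n = 8. Serum (HClO4-deproteinized) or brain homogenate (HClO4 plus NaH2PO4/acetonitrile) run on RP-C18 HPLC with fluorescence detection (ex 290/em 330 nm).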

Rattus norvegicus [4] = test: Effect on brain serotonin level in ovariectomized rat at 1 to 20 mg/kg/day, po for 30 days by RP-HPLC analysis; format: functional, organism-based; how it was run: as §2
Rattus norvegicus [5] = test: Antiosteoporotic activity in ovariectomized rat assessed as decrease in gut serotonin level at 10 mg/kg, po qd for 7 days by HPLC analysis relative to control; format: functional; set-up: scale not given: the % may be the effect or the level left
How it was run: (§3)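 Female rats, 12 weeks old (220 g), underwent bilateral ovariectomy under ip pentobarbital; sham controls included; n = 5 per group. Oral dosing in vehicle of 5% ethanol/95% water began 3 days post-surgery, once daily for 7 days. Small intestine (jejunum, ileum) was homogenised in 5% HClO4 and mobile phase. Serotonin was read by C18 HPLC with fluorescence detection (ex 290/em 330 nm).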

Rattus norvegicus [6] = test: Antiosteoporotic activity in ovariectomized rat assessed as decrease in gut serotonin level at 20 mg/kg, po qd for 7 days by HPLC analysis relative to control; format: functional; set-up: scale not given: the % may be the effect or the level left; how it was run: as §3
Brain = test: Drug uptake in ovariectomized rat brain at 10 to 20 mg/kg, po qd for 7 days by LC-MS analysis; format: ADME, organism-based; set-up: dose 10-20 mg/kg, route oral; settings: in vivo, 168 h
How it was run: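 OVX rats given oral 9a at 10 or 20 mg/kg once daily for 7 days, starting 3 days after surgery, n = 5. Brain homogenate (about 2.0 g) extracted with 5% HClO4 and ethyl acetate, centrifuged; the organic layer was dried and analysed by LC-MS/MS (limit of detection 12.4 pg).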

Rattus norvegicus [7] = test: Antiosteoporotic activity in ovariectomized rat assessed as increase in trabecular bone volume fraction at 1 mg/kg/day, po for 30 days by microcomputed tomographic analysis; format: functional, organism-based; settings: Trabecula
How it was run: (§4)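 Ovariectomized 12-week-old female rats dosed orally once daily with 9a (1, 10, 20 mg/kg/day, 5% ethanol vehicle) for 30 days, beginning 3 days after surgery, n = 8 per group. Lumbar vertebrae were collected after CO2 euthanasia and scanned by micro-CT for BV/TV, Tb.Th, Tb.N, Tb.Sp and BMD.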

Rattus norvegicus [8] = test: Antiosteoporotic activity in ovariectomized rat assessed as increase in trabecular thickness at 1 mg/kg/day, po for 30 days by microcomputed tomographic analysis; format: functional, organism-based; settings: Trabecula; how it was run: as §4
Rattus norvegicus [9] = test: Antiosteoporotic activity in ovariectomized rat assessed as increase in trabecular number at 1 mg/kg/day, po for 30 days by microcomputed tomographic analysis; format: functional, organism-based; settings: Trabecula; how it was run: as §4
Rattus norvegicus [10] = test: Antiosteoporotic activity in ovariectomized rat assessed as increase in bone mineral density at 1 mg/kg/day, po for 30 days by microcomputed tomographic analysis; format: functional, organism-based; how it was run: as §4
Rattus norvegicus [11] = test: Antiosteoporotic activity in ovariectomized rat assessed as decrease in trabecular separation at 1 mg/kg/day, po for 30 days by microcomputed tomographic analysis; format: functional, organism-based; settings: Trabecula; how it was run: as §4
Rattus norvegicus [12] = test: Antiosteoporotic activity in ovariectomized rat assessed as increase in bone mineral density at 10 to 20 mg/kg/day, po for 30 days by microcomputed tomographic analysis relative to control; format: functional
How it was run: (§5)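 Female rats, 12 weeks old, underwent bilateral ovariectomy; sham, OVX-vehicle and ip PTH 20 μg/kg/day groups were included; n = 8. Oral dosing at 1, 10 and 20 mg/kg/day in 5% ethanol/95% water began 3 days post-surgery, once daily for 30 days. Lumbar vertebrae were scanned by μCT for BV/TV, Tb.Th, Tb.N, Tb.Sp and BMD.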

Rattus norvegicus [13] = test: Antiosteoporotic activity in ovariectomized rat assessed as increase in trabecular bone volume fraction at 10 to 20 mg/kg/day, po for 30 days by microcomputed tomographic analysis relative to control; format: functional, Trabecula; how it was run: as §5
Rattus norvegicus [14] = test: Antiosteoporotic activity in ovariectomized rat assessed as increase in trabecular number at 10 to 20 mg/kg/day, po for 30 days by microcomputed tomographic analysis relative to control; format: functional, Trabecula; how it was run: as §5
Rattus norvegicus [15] = test: Antiosteoporotic activity in ovariectomized rat assessed as increase in trabecular thickness at 10 to 20 mg/kg/day, po for 30 days by microcomputed tomographic analysis relative to control; format: functional, Trabecula; how it was run: as §5
Rattus norvegicus [16] = test: Antiosteoporotic activity in ovariectomized rat assessed as decrease in trabecular separation at 10 to 20 mg/kg/day, po for 30 days by microcomputed tomographic analysis relative to control; format: functional, Trabecula; set-up: scale not given: the % may be the effect or the level left; how it was run: as §5
Rattus norvegicus [17] = test: Antiosteoporotic activity in ovariectomized po dosed rat assessed as increase in serum P1NP level administered for 30 days by ELISA; format: functional, organism-based
How it was run: (§6)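 OVX female rats (12 weeks old), oral 9a at 1, 10 or 20 mg/kg per day in 5% ethanol vehicle, starting 3 days post-surgery, for 30 days, n = 8. Serum was taken at the end, centrifuged and stored at −20 °C. P1NP or CTX-1 was measured by ELISA kit and reported as means ± SD.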

Rattus norvegicus [18] = test: Antiosteoporotic activity in ovariectomized rat assessed as decrease in serum CTX-1 level at 10 to 20 mg/kg/day, po for 30 days by ELISA; format: functional, organism-based; how it was run: as §6
Rattus norvegicus [19] = test: Effect on endometrial luminal epithelium with undeveloped endometrial gland in ovariectomized rat at 10 to 20 mg/kg/day, po for 30 days by hematoxylin-eosin staining-based light microscopic analysis; format: ADME, organism-based; set-up: route oral; settings: in vivo, 720 h
How it was run: (§7)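 OVX rats dosed orally with 9a (1, 10, 20 mg/kg/day) for 30 days from 3 days post-surgery. Uteri and livers were collected at the end, then sectioned, stained and examined by light microscopy for endometrial luminal epithelium, glands and liver morphology/pathology.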

Rattus norvegicus [20] = test: Effect on liver morphology in ovariectomized rat at 10 to 20 mg/kg/day, po for 30 days by hematoxylin-eosin staining-based light microscopic analysis; format: ADME, organism-based; set-up: route oral; settings: in vivo, 720 h; how it was run: as §7
Rattus norvegicus [21] = test: Effect on liver pathology in ovariectomized rat at 10 to 20 mg/kg/day, po for 30 days by hematoxylin-eosin staining-based light microscopic analysis; format: ADME, organism-based; set-up: route oral; settings: in vivo, 720 h; how it was run: as §7

CCOC(=O)CNC(=O)[C@]12CC[C@@H](C)[C@H](C)[C@H]1C1=CC[C@@H]3[C@@]4(C)Cc5nc6ccccc6nc5C(C)(C)[C@@H]4CC[C@@]3(C)[C@]1(C)CC2
Activity [1]: 1%
Activity [2]: Non-toxic
Activity (Rattus norvegicus [3]): Dose-dependent effect
Activity (Rattus norvegicus [4]): inactive
Activity (Rattus norvegicus [5]): 34%
Activity (Rattus norvegicus [6]): 36%
Drug uptake (Brain): Not Active
Activity (Rattus norvegicus [7]): inactive
Activity (Rattus norvegicus [8]): inactive
Activity (Rattus norvegicus [9]): inactive
Activity (Rattus norvegicus [10]): inactive
Activity (Rattus norvegicus [11]): inactive
Activity (Rattus norvegicus [12]): 22.6%
Activity (Rattus norvegicus [13]): 28%
Activity (Rattus norvegicus [14]): 43.3%
Activity (Rattus norvegicus [15]): 24%
Activity (Rattus norvegicus [16]): -24.9%
Activity (Rattus norvegicus [17]): Dose-dependent effect
Activity (Rattus norvegicus [18]): inactive
Activity (Rattus norvegicus [19]): Non-toxic
Activity (Rattus norvegicus [20]): Non-toxic
Activity (Rattus norvegicus [21]): Non-toxic
